pIC50: −log10 of the molar value.
Columns and labels:
Type in all cases: functional, cell-based
HeLa = assay: Cytotoxicity in human HeLa cells assessed as reduction in cell viability incubated for 48 hrs by MTT assay
Summary of the method: (§1)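 MTT viability assay; cells exposed continuously to compounds for 48 h. IC50 values reported as mean ± SD. Cisplatin served as positive control.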

A549 = assay: Cytotoxicity in human A549 cells assessed as reduction in cell viability incubated for 48 hrs by MTT assay; details: A549, 48 h; summary of the method: as §1
CNE = assay: Cytotoxicity in human CNE1 cells assessed as reduction in cell viability incubated for 48 hrs by MTT assay; summary of the method: as §1
HepG2 = assay: Cytotoxicity in human HepG2 cells assessed as reduction in cell viability incubated for 48 hrs by MTT assay; details: HepG2, 48 h; summary of the method: as §1

Work on `CCC[C@H](N)Cc1c[nH]c2ccccc12` yielded a pIC50 (HeLa) of less than 4.00, a pIC50 (A549) of less than 4.00 and a pIC50 (CNE) of less than 4.00. The pIC50 (HepG2) was less than 4.00.
Work on `C=CC[C@@H](Cc1c[nH]c2ccccc12)NS(=O)(=O)c1ccc(Cl)c(C(F)(F)F)c1` yielded a pIC50 (HeLa) of 4.37, a pIC50 (A549) of 4.46 and a pIC50 (CNE) of 4.54. For the same molecule, the pIC50 (HepG2) was 4.61.
In the case of `C=CC[C@@H](Cc1c[nH]c2ccccc12)NS(=O)(=O)c1ccc(C(C)C)cc1`, the pIC50 (HeLa) was 4.36, the pIC50 (A549) was 4.28 and the pIC50 (CNE) was 4.36. It also gave a pIC50 (HepG2) of 4.33.
`C=CC[C@@H](Cc1c[nH]c2ccccc12)NS(=O)(=O)c1ccc(C)c(F)c1` gave a pIC50 (HeLa) of 4.36, a pIC50 (A549) of 4.15 and a pIC50 (CNE) of 4.40. The pIC50 (HepG2) was 4.41.
With `C=CC[C@@H](Cc1c[nH]c2ccccc12)NS(=O)(=O)c1cccc2c(N(C)C)cccc12` the pIC50 (HeLa) was 4.46, the pIC50 (A549) was 4.28 and the pIC50 (CNE) was 4.44. It also gave a pIC50 (HepG2) of 4.28.
Work on `C=CC[C@@H](Cc1c[nH]c2ccccc12)NS(=O)(=O)c1ccc(Br)c(C)c1` yielded a pIC50 (HeLa) of 4.33, a pIC50 (A549) of 4.27 and a pIC50 (CNE) of 4.41. The pIC50 (HepG2) was 4.28.
With `CCC[C@@H](Cc1c[nH]c2ccccc12)NS(=O)(=O)c1c(C(C)C)cc(C(C)C)cc1C(C)C` the pIC50 (HeLa) was 4.79, the pIC50 (A549) was 4.40 and the pIC50 (CNE) was 4.75. It also gave a pIC50 (HepG2) of 4.51.
In the case of `C=CC[C@@H](Cc1c[nH]c2ccccc12)NS(=O)(=O)c1cc(C)ccc1C`, the pIC50 (HeLa) was 4.34, the pIC50 (A549) was 4.32 and the pIC50 (CNE) was 4.38. For the same molecule, the pIC50 (HepG2) was 4.35.
With `C=CC[C@@H](Cc1c[nH]c2ccccc12)NS(=O)(=O)c1ccc(C(F)(F)F)cc1Cl` the pIC50 (HeLa) was 4.35, the pIC50 (A549) was 4.28 and the pIC50 (CNE) was 4.44. For the same molecule, the pIC50 (HepG2) was 4.48.
Molecule `C=CC[C@@H](Cc1c[nH]c2ccccc12)NS(=O)(=O)c1ccc(Br)cc1F` has a pIC50 (HeLa) of 4.23 and a pIC50 (HepG2) of 4.23.
With `C=CC[C@@H](Cc1c[nH]c2ccccc12)NS(=O)(=O)c1ccccc1Cl` the pIC50 (HeLa) was less than 4.00 and the pIC50 (HepG2) was less than 4.00.
For `C=CC[C@@H](Cc1c[nH]c2ccccc12)NS(=O)(=O)c1ccc(F)c(Cl)c1`, the pIC50 (HeLa) was 4.47, the pIC50 (A549) was 4.38 and the pIC50 (CNE) was 4.47. It also gave a pIC50 (HepG2) of 4.42.
Molecule `C=CC[C@@H](Cc1c[nH]c2ccccc12)NS(=O)(=O)c1ccc(F)c(C(F)(F)F)c1` has a pIC50 (HeLa) of 4.49, a pIC50 (A549) of 4.41 and a pIC50 (CNE) of 4.57. The pIC50 (HepG2) was 4.44.
Molecule `C=CC[C@@H](Cc1c[nH]c2ccccc12)NS(=O)(=O)c1ccc(C(F)(F)F)cc1[N+](=O)[O-]` has a pIC50 (HeLa) of 4.45, a pIC50 (A549) of 4.13 and a pIC50 (CNE) of 4.41. It also gave a pIC50 (HepG2) of 4.39.
`C=CC[C@@H](Cc1c[nH]c2ccccc12)NS(=O)(=O)c1ccc(Cl)c([N+](=O)[O-])c1` showed a pIC50 (HeLa) of 4.27 and a pIC50 (HepG2) of 4.05.
`C=CC[C@@H](Cc1c[nH]c2ccccc12)NS(=O)(=O)c1cc(Br)cc(C(F)(F)F)c1` was tested, and the pIC50 (HeLa) was 4.50, the pIC50 (A549) was 4.53 and the pIC50 (CNE) was 4.64. It also gave a pIC50 (HepG2) of 4.60.
For `C=CC[C@H](N)Cc1c[nH]c2ccccc12`, the pIC50 (HeLa) was less than 4.00, the pIC50 (A549) was less than 4.00 and the pIC50 (CNE) was less than 4.00. For the same molecule, the pIC50 (HepG2) was less than 4.00.
For `C=CC[C@@H](Cc1c[nH]c2ccccc12)NS(=O)(=O)c1cccc(C(F)(F)F)c1`, the pIC50 (HeLa) was 4.35, the pIC50 (A549) was 4.28 and the pIC50 (CNE) was 4.39. It also gave a pIC50 (HepG2) of 4.33.
Molecule `C=CC[C@@H](Cc1c[nH]c2ccccc12)NS(=O)(=O)c1ccccc1` has a pIC50 (HeLa) of 4.16, a pIC50 (A549) of 4.11 and a pIC50 (CNE) of 4.39. It also gave a pIC50 (HepG2) of 4.23.
Work on `C=CC[C@@H](Cc1c[nH]c2ccccc12)NS(=O)(=O)c1ccc(F)cc1` yielded a pIC50 (HeLa) of less than 4.00 and a pIC50 (HepG2) of less than 4.00.
`C=CC[C@@H](Cc1c[nH]c2ccccc12)NS(=O)(=O)c1ccc(C(F)(F)F)cc1` gave a pIC50 (HeLa) of 4.38, a pIC50 (A549) of 4.30 and a pIC50 (CNE) of 4.42. It also gave a pIC50 (HepG2) of 4.29.
`C=CC[C@@H](Cc1c[nH]c2ccccc12)NS(=O)(=O)c1cc(F)c(Br)cc1F` was tested, and the pIC50 (HeLa) was 4.23, the pIC50 (A549) was 4.19 and the pIC50 (CNE) was 4.36. It also gave a pIC50 (HepG2) of 4.45.
`C=CC[C@@H](Cc1c[nH]c2ccccc12)NS(=O)(=O)c1c(C)cc(C)cc1C` showed a pIC50 (HeLa) of 4.45, a pIC50 (A549) of 4.39 and a pIC50 (CNE) of 4.50. For the same molecule, the pIC50 (HepG2) was 4.43.
`C=CC[C@@H](Cc1c[nH]c2ccccc12)NS(=O)(=O)c1ccc(Br)cc1` gave a pIC50 (HeLa) of 4.21, a pIC50 (A549) of 4.23 and a pIC50 (CNE) of 4.39. The pIC50 (HepG2) was 4.40.
`C=CC[C@@H](Cc1c[nH]c2ccccc12)NS(=O)(=O)c1ccc(C(F)(F)F)cc1Br` gave a pIC50 (HeLa) of 4.41, a pIC50 (A549) of 4.36 and a pIC50 (CNE) of 4.46. For the same molecule, the pIC50 (HepG2) was 4.38.
`C=CC[C@@H](Cc1c[nH]c2ccccc12)NS(=O)(=O)c1ccc(Cl)cc1Cl` gave a pIC50 (HeLa) of 4.39, a pIC50 (A549) of 4.25 and a pIC50 (CNE) of 4.37. The pIC50 (HepG2) was 4.26.
In the case of `C=CC[C@@H](Cc1c[nH]c2ccccc12)NS(=O)(=O)c1ccc(F)cc1Cl`, the pIC50 (HeLa) was 4.21 and the pIC50 (HepG2) was 4.14.
Work on `C=CC[C@@H](Cc1c[nH]c2ccccc12)NS(=O)(=O)c1ccc(Br)cc1Cl` yielded a pIC50 (HeLa) of 4.27, a pIC50 (A549) of 4.31 and a pIC50 (CNE) of 4.41. The pIC50 (HepG2) was 4.27.
In the case of `C=CC[C@@H](Cc1c[nH]c2ccccc12)NS(=O)(=O)c1ccc(OC(F)(F)F)cc1`, the pIC50 (HeLa) was 4.24, the pIC50 (A549) was 4.24 and the pIC50 (CNE) was 4.40. It also gave a pIC50 (HepG2) of 4.44.
In the case of `C=CC[C@@H](Cc1c[nH]c2ccccc12)NS(=O)(=O)c1cccc(Br)c1`, the pIC50 (HeLa) was 4.39, the pIC50 (A549) was 4.28 and the pIC50 (CNE) was 4.32. For the same molecule, the pIC50 (HepG2) was 4.23.
With `CCC[C@@H](Cc1c[nH]c2ccccc12)NS(=O)(=O)c1ccccc1` the pIC50 (HeLa) was 4.10, the pIC50 (A549) was 4.04 and the pIC50 (CNE) was 4.33. The pIC50 (HepG2) was 4.16.
In the case of `C=CC[C@@H](Cc1c[nH]c2ccccc12)NS(=O)(=O)c1c(C)c(C)cc(C)c1C`, the pIC50 (HeLa) was 4.58, the pIC50 (A549) was 4.52 and the pIC50 (CNE) was 4.58. For the same molecule, the pIC50 (HepG2) was 4.61.
Molecule `C=CC[C@@H](Cc1c[nH]c2ccccc12)NS(=O)(=O)c1ccc(Br)c(F)c1` has a pIC50 (HeLa) of 4.26 and a pIC50 (HepG2) of 4.24.
With `C=CC[C@@H](Cc1c[nH]c2ccccc12)NS(=O)(=O)c1ccc(Cl)cc1[N+](=O)[O-]` the pIC50 (HeLa) was 4.17 and the pIC50 (HepG2) was 4.15.
In the case of `C=CC[C@@H](Cc1c[nH]c2ccccc12)NS(=O)(=O)c1ccc(C)cc1`, the pIC50 (HeLa) was less than 4.00 and the pIC50 (HepG2) was less than 4.00.
Molecule `C=CC[C@@H](Cc1c[nH]c2ccccc12)NS(=O)(=O)c1ccccc1OC(F)(F)F` has a pIC50 (HeLa) of 4.17, a pIC50 (A549) of 4.18 and a pIC50 (CNE) of 4.17. It also gave a pIC50 (HepG2) of 4.40.
For `C=CC[C@@H](Cc1c[nH]c2ccccc12)NS(=O)(=O)c1ccc(Cl)cc1F`, the pIC50 (HeLa) was 4.13 and the pIC50 (HepG2) was 4.11.
In the case of `C=CC[C@@H](Cc1c[nH]c2ccccc12)NS(=O)(=O)c1ccc2ccccc2c1`, the pIC50 (HeLa) was 4.28, the pIC50 (A549) was 4.26 and the pIC50 (CNE) was 4.34. For the same molecule, the pIC50 (HepG2) was 4.35.
With `C=CC[C@@H](Cc1c[nH]c2ccccc12)NS(=O)(=O)c1ccc(CCC)cc1` the pIC50 (HeLa) was 4.17 and the pIC50 (HepG2) was 4.23.
For `C=CC[C@@H](Cc1c[nH]c2ccccc12)NS(=O)(=O)c1ccc(-c2ccccc2)cc1`, the pIC50 (HeLa) was 4.46, the pIC50 (A549) was 4.47 and the pIC50 (CNE) was 4.46. It also gave a pIC50 (HepG2) of 4.37.
For `C=CC[C@@H](Cc1c[nH]c2ccccc12)NS(=O)(=O)c1cc(C(F)(F)F)cc(C(F)(F)F)c1`, the pIC50 (HeLa) was 4.52, the pIC50 (A549) was 4.45 and the pIC50 (CNE) was 4.62. For the same molecule, the pIC50 (HepG2) was 4.66.
`C=CC[C@@H](Cc1c[nH]c2ccccc12)NS(=O)(=O)c1cc(Cl)c(F)cc1F` gave a pIC50 (HeLa) of 4.33, a pIC50 (A549) of 4.29 and a pIC50 (CNE) of 4.47. The pIC50 (HepG2) was 4.48.

— ChEMBL document CHEMBL4316611, “Design, synthesis and evaluation of novel (S)-tryptamine derivatives containing an allyl group and an aryl sulfonamide unit as anticancer agents” (Bioorg Med Chem Lett, 2019)
